Screens: PubChem BioAssay, several laboratories
ATG4B inh: ATG4B protease inhibitors, primary screen, biochemical, fluorescence, uHTS; Cysteine protease ATG4B (Homo sapiens), Q9Y4P1; ATG4B cleavage of LC3-PLA2, NBD-HPC fluorescence, 1 h; inhibition, % at 8.33 µM; 340,000 compounds, 0.51% hits; in the data active = inhibition above about 40%
Target sequence (Q9Y4P1 whole entry, looked up): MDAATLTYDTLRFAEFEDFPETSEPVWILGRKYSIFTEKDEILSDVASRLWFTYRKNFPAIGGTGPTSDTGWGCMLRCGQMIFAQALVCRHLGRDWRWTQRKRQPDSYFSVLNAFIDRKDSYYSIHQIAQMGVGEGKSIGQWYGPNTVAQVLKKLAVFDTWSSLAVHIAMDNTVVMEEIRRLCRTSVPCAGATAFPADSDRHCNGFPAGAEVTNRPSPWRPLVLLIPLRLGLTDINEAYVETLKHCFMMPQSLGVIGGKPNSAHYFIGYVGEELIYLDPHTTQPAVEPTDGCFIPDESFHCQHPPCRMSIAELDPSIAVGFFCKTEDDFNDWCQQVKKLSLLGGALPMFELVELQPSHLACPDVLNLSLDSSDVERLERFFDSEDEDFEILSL
CAL PDZ FP-1: untagged CAL PDZ binding inhibitors, primary screen, biochemical, fluorescence polarization, HTS; Golgi-associated PDZ and coiled-coil motif-containing protein (Homo sapiens), Q9HD26; purified CAL PDZ, TMR-peptide fluorescence polarization, 1 h; inhibition, % at 24.9 µM; 300,000 compounds, 0.92% hits; AID 602252, 2012;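 active = mean inhibition of at least 30% with at least half of replicates also reaching 30%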;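 note: 0% = DMSO neutral control and 100% = excess unlabeled competitor peptide PRC23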
SR-BI DiI inh: inhibitors of SR-BI mediated HDL lipid uptake, primary screen, ldlA[mSR-BI] cells, fluorescence, single point. Scavenger receptor class B member 1 (Mus musculus), Q61009. ldlA[mSR-BI] CHO cells, DiI-HDL uptake fluorescence, 3 h. inhibition, % at 12.5 µM. 320,000 compounds, 0.96% hits;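 active = mean replicate inhibition of at least 70% and a set share of replicates each scoring 70 or more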;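 note: 0% = median of neutral control wells and 100% = median of positive control wells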
CAL PDZ FP-2: CAL PDZ peptide-binding inhibitors, primary screen, biochemical, fluorescence polarization, Cer-tagged CAL PDZ, HTS; inhibition, % at 20 µM; 330,000 compounds, 0.02% hits; purified CAL PDZ, TMR-peptide fluorescence polarization, 1 h;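 active = highest replicate inhibition of at least 40%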;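 note: plate controls were DMSO neutral control wells for no effect and unlabeled competitor peptide control wells for full effect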
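System: tagged CAL PDZ domain. Schedule: 1 h room-temperature incubation prior to read. Signal: fluorescence polarization (mP). Measure: percent inhibition from loss of millipolarization.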
SR-BI uptake up: activators of SR-BI mediated DiI-HDL uptake, primary screen, ldlA[mSR-BI] CHO cells, DiI fluorescence | 3 h; 100 = double the neutral-control signal | activation, % at 12.5 µM | 320,000 compounds, 0.096% hits;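 active = mean replicate activation of at least 60% and every replicate at or above 60%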;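 note: 0% = median plate neutral-control signal and 100% = twice that signal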
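Material: SR-BI-overexpressing, LDLR-lacking CHO cells; schedule: compound exposure 3 h, 37 °C; reagent: DiI-labelled HDL at 10 µg/mL final; technique: bottom-read fluorescence, 550/595 nm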
Active calls of the source: *; · = no result shown; + = active, no number. Compounds with a hit are over-represented: about 2.3% of the library has one in this group of screens.

SMILES | ATG4B inh | CAL PDZ FP-1 | SR-BI DiI inh | CAL PDZ FP-2 | SR-BI uptake up
N/C(=N\NC(=O)c1cccs1)c1cc2cc(Cl)ccc2oc1=O | 5 | 1 | 24 | -1 | -24
O=C(Oc1c(-c2ccccc2)c(=O)n2c3c(cccc13)CC2)c1ccco1 | 4 | · | 0 | -3 | 0
CC(C)NC(=O)NC(=O)COC(=O)c1ccccc1Oc1ccccc1 | -14 | 76* | 1 | · | -1
CC(C)CCN1CC(O)=C(c2nc(-c3ccc(Cl)cc3)cs2)C1=N | 2 | -2 | 76* | -1 | -76
COc1cc(NC(=O)c2cccs2)ccc1NC(=O)Cc1ccccc1 | -6 | 42* | 60 | -1 | -60
COc1ccccc1C1CC(c2ccc(Br)cc2)=NN1C(=O)c1cccnc1 (configuration not stated) | -11 | 2 | 74* | -5 | -74
CCOc1cc(/C=C/c2nc3ccccc3s2)ccc1OCC(=O)N1CCOCC1 | 16 | -6 | 78* | -3 | -78
O=C(NN1CCOCC1)c1cc(-c2ccc(Br)cc2)nc2ccccc12 | -3 | 59* | 38 | 0 | -38
Cc1ccc(C(=O)c2nc(C(=O)NCCO)nc3ccccc23)cc1 | 4 | 3 | -1 | 0 | 1
O=C(NCCN1CCOCC1)C(=O)NCC1OCCN1S(=O)(=O)c1ccc(F)cc1 (configuration not stated) | 2 | 83* | 0 | 3 | 0
CCOc1cccc(/C=N/NC(=S)Nc2ccccc2[N+](=O)[O-])c1O | 3 | -1 | 128* | -2 | -128
COC(=O)c1cc(NC(=O)COC(=O)CN2C(=O)C3CC=CCC3C2=O)cc(C(=O)OC)c1 (configuration not stated) | -6 | -3 | 19 | -4 | -19
CCN(C(=O)c1ccc2c(=O)n3c(nc2c1)CCCCC3)c1ccccc1C | -4 | -5 | -18 | -2 | 18
COc1ccccc1NC(=O)Nc1nc(CC(=O)Nc2ccc(F)cc2)cs1 | -15 | -1 | 44 | -1 | -44
Fc1ccc(-n2c(-c3ccc4ccccc4n3)n[nH]c2=S)cc1Cl | -2 | 71* | 13 | · | -13
O=C1CN(C(=O)COC(=O)C23CC4CC(CC(O)(C4)C2)C3)c2ccccc2N1 | -18 | 39* | -24 | 0 | 24
COc1cccc(CC(=O)NN2C(=O)NC3(CCCCC3)C2=O)c1 | -2 | -6 | 5 | -7 | -5
COCCSc1ccccc1C(=O)Nc1cc([N+](=O)[O-])ccc1OC | -1 | 5 | 83* | -1 | -83
O=C(CNC(=O)c1cccc([N+](=O)[O-])c1)NC1CCCc2ccccc21 (configuration not stated) | 5 | 35* | 10 | -1 | -10
CCOc1cccc(-c2nn(-c3ccccc3)cc2/C=C(/C#N)C(=O)NCCCn2ccnc2)c1 | -18 | -6 | -6 | -2 | 6
O=S1(=O)CCN(C(CCO)c2cccc(C(F)(F)F)c2)CC1 (configuration not stated) | -7 | -5 | -44 | -2 | 44
CN(C)c1cccc(C(=O)OCC(=O)N(Cc2ccccc2)C2CCS(=O)(=O)C2)c1 (configuration not stated) | -13 | 0 | 9 | -1 | -9
O=c1[nH]c(C(F)(F)C(F)(F)C(F)(F)F)no1 | -6 | 3 | -12 | 1 | 12
Cc1ccc(CNS(=O)(=O)c2c(C(=O)N3CCCCC3)c(C)n(C)c2C)o1 | 7 | -5 | -11 | -1 | 11
O=C(N/N=C/c1cc(Br)cc(Br)c1O)c1cccc(N2CCCC2=O)c1 | 3 | -4 | 132* | -4 | -131
CCc1nnc(NC(=O)c2ccc(S(=O)(=O)N3CCCC(C)C3)cc2)s1 (configuration not stated) | -4 | 9 | 7 | -5 | -7
Cn1nc(C(F)(F)F)c2cc(C(=O)Nc3ccc(C(F)(F)F)cc3)sc21 | -5 | 4 | 84* | -1 | -84
CCOc1ccccc1/C=C/c1onc(C)c1S(=O)(=O)N1CCC(C(=O)N(CC)CC)CC1 | -1 | -1 | 71* | -2 | -71
CC(C)CC(=O)NC(=S)Nc1ccc(S(=O)(=O)Nc2nccs2)cc1 | -5 | 0 | -24 | -3 | 24
Cc1ccnc(Nc2nc(-c3ccc(O)cc3O)cs2)c1 | 4 | 29 | 83* | 1 | -83
